High-throughput results from PubChem BioAssay.
Only some compounds are listed: those with a hit (about 3.3% of all), similar ones and a draw of the others.
FXN GAA850 act = increases GAA850 frataxin promoter reporter activity; hit rate 0.56% among 360,000; HEK293 lucGAA850 FXN promoter luciferase reporter, 24 h; percent of 10 µM SAHA response; activation, % at 6 µM; AID 540364;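 active = activation above the average of all compounds screened plus 3 SD, cutoff fixed separately per campaign, cut at about 7.5% in these data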;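 note: 0% = DMSO wells and 100% = 10 µM SAHA wells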
STAT3 act = activators of IL-6 induced STAT3 signaling | U3A cells, IL-6 STAT3-luciferase reporter, luminescence; 100% = signal with IL-6 EC80 alone | activation (% of control), % at 5.6 µM | hit rate 0.91% among 190,000 | AID 871;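 active = activation above the screen-wide mean of compound activation plus 3 SD, cut at about 130% in these data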;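 note: 0% = background luminescence of wells with medium and substrate only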
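Material: human STAT1-deficient U3A cells with stable STAT3-luciferase reporter / Probe or stimulus: IL-6 stimulus at 33 ng/mL final / Schedule: 1 h compound pre-exposure, 6 h IL-6 stimulation, 37 °C / Technique: luminescence / Read-out basis: percent of IL-6-only median luminescence / Control set: IL-6-only high control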
ABCB6 inh 2 = inhibitors of human ABC transporter ABCB6; Q9NP58; fluorescence ratio to DMSO, % at 10 µM; hit rate 0.19% among 360,000; K562-ABCB6 porphyrin accumulation, flow cytometry, 1 h; stronger effect = lower value; AID 602162;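 active = fluorescence ratio to DMSO below 75%, the collection mean minus 3 SD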;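 note: signal is porphyrin accumulated inside mitochondria; 100% equals median channel fluorescence of DMSO control wells; lower ratio means ABCB6 inhibition with less porphyrin fluorescence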
Target sequence (Q9NP58 whole entry, looked up): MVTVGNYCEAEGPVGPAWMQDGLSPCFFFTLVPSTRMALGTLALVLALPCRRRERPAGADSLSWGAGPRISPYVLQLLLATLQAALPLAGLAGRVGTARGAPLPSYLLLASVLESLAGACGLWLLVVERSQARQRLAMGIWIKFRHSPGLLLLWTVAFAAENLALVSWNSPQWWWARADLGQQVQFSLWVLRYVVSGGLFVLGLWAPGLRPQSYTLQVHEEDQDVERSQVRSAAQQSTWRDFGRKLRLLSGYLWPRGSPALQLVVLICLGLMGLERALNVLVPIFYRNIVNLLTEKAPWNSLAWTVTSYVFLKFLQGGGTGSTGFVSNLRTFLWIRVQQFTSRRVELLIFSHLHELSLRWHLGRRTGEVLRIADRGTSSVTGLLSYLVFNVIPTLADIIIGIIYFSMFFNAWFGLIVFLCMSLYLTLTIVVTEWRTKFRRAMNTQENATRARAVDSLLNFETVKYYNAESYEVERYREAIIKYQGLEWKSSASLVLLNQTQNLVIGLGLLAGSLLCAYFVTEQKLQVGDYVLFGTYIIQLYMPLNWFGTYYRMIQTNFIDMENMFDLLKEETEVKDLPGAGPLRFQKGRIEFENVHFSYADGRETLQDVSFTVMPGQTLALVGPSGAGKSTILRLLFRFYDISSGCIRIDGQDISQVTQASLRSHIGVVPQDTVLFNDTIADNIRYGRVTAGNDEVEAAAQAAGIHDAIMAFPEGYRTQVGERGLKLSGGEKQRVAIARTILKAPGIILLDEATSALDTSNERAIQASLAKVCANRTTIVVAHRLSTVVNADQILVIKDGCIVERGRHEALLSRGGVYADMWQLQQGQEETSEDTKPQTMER
AHR activator = human AHR activation. AID 2796. P35869. hit rate 2.5% among 320,000. AHR-responsive luciferase reporter cells, luminescence. activation, % at 5 µM; in the data active = activation above about 47%;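 note: 0% = vehicle wells and 100% = reference agonist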
AHR act confirm = confirmation of human aryl hydrocarbon receptor activators | shares compounds with AHR activator | human cells, AHR-responsive luciferase reporter, luminescence | activation, % at 9 µM | hit rate 87% among 2,300 | AID 2845; in the data active = activation above about 49%;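 note: HepG2 hepatoma cells carrying a DRE-driven firefly luciferase reporter; 0% = vehicle wells and 100% = reference agonist wells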
PXR counter = activates human PXR in AHR activator counter-screen; activation, % at 11.6 µM; shares compounds with AHR activator; hit rate 88% among 2,300; cell-based PXR reporter, luciferase luminescence; in the data active = activation above about 11%;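 note: human hepatoma DPX-2 cells expressing full-length human PXR; 0% = DMSO and 100% = reference agonist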
* = called active by the depositor; · = no result shown.

SMILES	FXN GAA850 act	STAT3 act	ABCB6 inh 2	AHR activator	AHR act confirm	PXR counter
C=CCn1c(-c2cccs2)nc2ccccc21	-0.3	101.9	101.0	18.8	·	·
O=C(CSc1nc(-c2ccccc2Cl)ns1)Nc1ccc2c(c1)OCO2	3.4	102.4	106.0	87.1*	72.5*	16.6*
NC(=S)N/N=C/c1ccc(-c2cc(Cl)c(Cl)cc2Cl)o1	4.1	97.2	99.0	107.7*	102.1*	21.8*
Cc1[nH]c2ccccc2c1/C=N/NC(=O)Cc1cccs1	0.5	93.9	98.0	100.1*	72.1*	37.6*
CC1CCCN(S(=O)(=O)c2ccc(CN3C(=O)c4cccnc4C3=O)cc2)C1 (stereo not drawn)	1.1	·	103.0	4.0	·	·
c1ccc(-n2nc3c(ccc4cnnc43)[nH]2)cc1	6.1	112.2	82.0	131.3*	148.8*	26.0*
CCN(CC)S(=O)(=O)c1cc(NC(=O)CCc2c(C)noc2C)ccc1C	-1.8	·	102.0	2.8	·	·
Cc1ccc(S(=O)(=O)N2C[C@H]3[C@H]4C(=O)N(Cc5ccccc5)C(=O)[C@H]4CC(=O)[C@H]3[C@@H]2c2ccccc2Cl)cc1	·	·	98.0	·	·	·
COc1ccc(/C=C/C(=O)c2cc3c(cc2N)OCO3)cc1	5.5	91.8	98.0	95.9*	127.8*	26.3*
COc1ccc(NC(=O)c2nc[nH]c2C(=O)NCCCCCNC(=O)OC(C)(C)C)cc1	·	·	·	133.5*	141.2*	29.6*
CC(SCc1ccccc1)C(=O)NN=C1CCN(C)CC1 (stereo not drawn)	1.5	101.7	95.0	1.9	·	·
COc1cccc(C(=O)Nc2ccccc2N2CCCC2)c1	-1.5	90.4	85.0	2.2	·	·
O=C(CN1C2=NCCN2c2ccccc21)c1ccc(Br)s1	-0.2	100.4	100.0	93.8*	81.3*	13.6*
COc1ccc2ccccc2c1C1NC(=O)c2ccccc2N1 (stereo not drawn)	-4.5	·	101.0	·	·	·
c1ccc(OCc2nnc3sc(-c4cccs4)nn23)cc1	2.4	109.0	95.0	138.6*	80.7*	17.5*
O=C(N/N=C/c1cc2c(cc1Cl)OCO2)c1ccncc1	0.3	96.5	103.0	86.8*	63.0*	8.7
O=c1c2ccccc2nc2n1CCc1c-2[nH]c2ccccc12	6.5	·	97.0	98.9*	222.8*	19.6*
CC(C)CN(CC(C)C)C(=O)Nc1cccc([N+](=O)[O-])c1	1.9	105.2	103.0	2.6	·	·
C=C(C)c1cccc(C(C)(C)NC(=O)Nc2ccc(Cl)cn2)c1	2.1	99.1	110.0	90.8*	94.5*	73.4*
Cc1ccccc1-c1cc(C(=O)NCc2cccc(C(F)(F)F)c2)n(CC2CC(c3cccnc3)=NO2)n1 (stereo not drawn)	-2.6	·	103.0	0.3	·	·
COC(=O)N/N=C/c1c(C)c(C(=O)c2ccc(F)cc2)n2ccccc12	-5.1	100.9	96.0	85.8*	74.5*	93.9*
Brc1ccc(-c2nnc(-c3ccccc3)c(N3CCSCC3)n2)cc1	1.1	125.1	94.0	123.4*	93.3*	74.8*
O=C(CCn1cnnn1)N1CCCC(Nc2ccc(F)cc2)C1 (stereo not drawn)	-1.5	·	110.0	-0.8	·	·
c1ccc2c(c1)[nH]c1c(N3CCN(C4CCCCC4)CC3)ncnc12	-0.1	123.1	96.0	80.2*	68.2*	14.3*
Cc1ccc[n+](CC(=O)c2ccc(Br)cc2)c1C	2.6	·	103.0	83.1*	47.2*	·
SMILES	FXN GAA850 act	STAT3 act	ABCB6 inh 2	AHR activator	AHR act confirm	PXR counter
CC(=O)N1CCc2c(sc(NC(=O)C3CC3)c2-c2nc3ccccc3s2)C1	2.4	103.3	133.0	105.8*	99.7*	28.2*
Clc1ccccc1N=C1NN=C(c2cccs2)CS1	5.6	110.8	103.0	139.3*	130.1*	35.9*
O=C(/C=C/c1ccco1)NC(=S)Nc1ccccc1N1CCOCC1	-1.2	98.3	90.0	12.4	·	·
Cc1[nH]c2ccccc2c1/C=C/C(=O)c1ccccc1	2.5	85.4	129.0	129.3*	123.3*	72.6*
CCCc1ccc(-c2c(C)sc(N)c2C#N)cc1	0.3	91.2	89.0	97.2*	104.4*	13.3*
CN(C(=O)COC(=O)CSc1cc(Cl)ccc1Cl)c1c(N)n(Cc2ccccc2)c(=O)[nH]c1=O	0.0	·	85.0	-1.4	·	·
CC1CCCC/C1=N\NC(=S)Nc1cccnc1 (stereo not drawn)	0.1	97.2	104.0	113.3*	73.5*	12.0*
Nc1nc(SCc2ccccc2)c2ncn(C3CCCO3)c2n1 (stereo not drawn)	3.9	·	99.0	·	·	·
Cc1cccc(-n2ccc(=O)c(C(=O)Nc3ccc(S(=O)(=O)Nc4nccc(C)n4)cc3)n2)c1	2.4	·	93.0	-1.0	·	·
COC(=O)c1sc(NC(=O)COc2ccccc2)nc1C	4.0	103.2	101.0	7.1	·	·
CNc1nc(N)c([N+](=O)[O-])c(Nc2ccccc2OC)n1	2.1	·	94.0	106.8*	92.7*	17.7*
O=C(Nc1ccon1)c1cnc2sccn2c1=O	3.2	99.6	92.0	138.8*	107.0*	·
Cn1c(SCC(=O)N2CCCCC2)nc2c([nH]c3ccccc32)c1=O	-0.1	130.2	102.0	45.1	·	·
CCCC(=O)Nc1c2c(nc3ccccc13)N(c1ccccc1)CC2	-1.0	107.3	98.0	108.3*	97.6*	23.3*
CC(=O)c1cnc2nc(SCc3cccc(C)c3)nn2c1C	-0.2	·	99.0	-10.3	·	·
CNC(=O)c1[nH]cnc1C(=O)Nc1cccc(C)c1	3.5	·	98.0	101.2*	133.0*	24.4*
O=C(CNC(=O)c1ccccc1F)N/N=C/c1cn[nH]c1-c1ccccc1	1.5	99.8	95.0	139.5*	92.2*	18.5*
Cc1ccc2nc(Nc3nc(C)cc(C(F)(F)F)n3)nc(C)c2c1	3.1	81.7	99.0	98.4*	94.6*	130.8*
CC(C)(C)OC(=O)NCCc1n[nH]c(=S)o1	1.3	·	102.0	0.1	·	·
COCCn1c(C)cc(/C=C2/NC(=O)N(c3cccc(Cl)c3)C2=O)c1C	-7.4	97.8	111.0	122.0*	4.8	74.2*
CCOC(=O)CC(NC(=O)Cn1nnc(-c2ccccc2Cl)n1)c1ccc(OC)cc1 (stereo not drawn)	-0.2	105.4	108.0	-1.2	·	·
Cc1nc([N+](=O)[O-])cn1-c1nc2ccccn2c1[N+](=O)[O-]	4.3	·	100.0	-1.0	·	·
CCOC(=O)c1sc(NC(=O)COC(=O)C(CCSC)NC(C)=O)nc1C (stereo not drawn)	1.4	106.1	97.0	0.0	·	·
Cc1ccc(NC(=O)CCCC2CCCCC2)c(O)c1	3.7	·	105.0	11.7	·	·
COc1cccc(-c2sc3ccc(OC)cc3c2C#CC(C)(C)O)c1	3.3	·	100.0	13.9	·	·
Cc1cc(C)n(-c2ccc(C(=O)OCC(=O)Nc3ccccc3[N+](=O)[O-])cc2)n1	2.6	109.5	100.0	5.6	·	·
